Measured values taken from ChEMBL document CHEMBL1268845, “A convenient synthesis and molecular modeling study of novel purine and pyrimidine derivatives as CDK2/cyclin A3 inhibitors” (Bioorg Med Chem, 2010).

Tests used:
[1] = system: CDK2/cyclin A3 (Marthasterias glacialis); experiment: Inhibition of starfish CDK2/cyclin A3 by ELISA
[2] = Cytotoxicity against mouse EAC cells after 48 hrs; format: functional; settings: Ehrlich
How it was run: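 EAC cells were harvested by needle aspiration of ascitic fluid from pre-inoculated female Swiss albino mice and maintained by weekly intraperitoneal transplantation. They were suspended in saline at 2.5 × 10^6 per mL and exposed for 48 h to serial dilutions from 10^-9 to 10^-4 M in DMSO/saline. The read-out was GI50.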

SMILES	IC50 [1]	GI50 [2]
COc1cc(/C=N/c2c(C#N)nc(=O)[nH]c2NS(=O)(=O)c2ccc(C)cc2)cc(OC)c1	35 µM	19 µM
COc1cccc(/C=N/c2c(C#N)nc(=O)[nH]c2NS(=O)(=O)c2ccc(C)cc2)c1OC	36 µM	21 µM
Cc1ccc(S(=O)(=O)NC(=O)N/C(C#N)=C(\N)C#N)cc1	32 µM	12 µM
Cc1ccc(S(=O)(=O)NC(=N)c2[nH]c(=O)[nH]c2C#N)cc1	45 µM	28 µM
Cc1ccc(S(=O)(=O)n2c3c([nH]c2=O)C(C(N)=O)=NC(C)(C)N3)cc1	14 µM	15 µM
CC(=O)CC1(C)N=C(C(N)=O)c2[nH]c(=O)n(S(=O)(=O)c3ccc(C)cc3)c2N1 (stereo unspecified)	13 µM	16 µM
COc1ccc(/C=N/C(C#N)=C(/C#N)NC(=O)NS(=O)(=O)c2ccc(C)cc2)cc1	39 µM	10 µM
COc1cc(OC)c(/C=N/C(C#N)=C(/C#N)NC(=O)NS(=O)(=O)c2ccc(C)cc2)c(OC)c1	38 µM	26 µM
COc1cc(/C=N/C(C#N)=C(/C#N)NC(=O)NS(=O)(=O)c2ccc(C)cc2)cc(OC)c1	42 µM	25 µM
COc1cccc(/C=N/C(C#N)=C(/C#N)NC(=O)NS(=O)(=O)c2ccc(C)cc2)c1OC	43 µM	27 µM
COc1ccc(/C=N/c2c(C#N)nc(=O)[nH]c2NS(=O)(=O)c2ccc(C)cc2)cc1	39 µM	17 µM
COc1cc(OC)c(/C=N/c2c(C#N)nc(=O)[nH]c2NS(=O)(=O)c2ccc(C)cc2)c(OC)c1	38 µM	16 µM
Nc1nc(OC[C@H]2CCC(=O)N2)c2nc[nH]c2n1	35 µM	18 µM
